What all share (format): cell-based
Assay [1] addresses T1, Prostaglandin G/H synthase 2 (Homo sapiens, UniProt P35354).
T1 sequence (P35354 whole entry): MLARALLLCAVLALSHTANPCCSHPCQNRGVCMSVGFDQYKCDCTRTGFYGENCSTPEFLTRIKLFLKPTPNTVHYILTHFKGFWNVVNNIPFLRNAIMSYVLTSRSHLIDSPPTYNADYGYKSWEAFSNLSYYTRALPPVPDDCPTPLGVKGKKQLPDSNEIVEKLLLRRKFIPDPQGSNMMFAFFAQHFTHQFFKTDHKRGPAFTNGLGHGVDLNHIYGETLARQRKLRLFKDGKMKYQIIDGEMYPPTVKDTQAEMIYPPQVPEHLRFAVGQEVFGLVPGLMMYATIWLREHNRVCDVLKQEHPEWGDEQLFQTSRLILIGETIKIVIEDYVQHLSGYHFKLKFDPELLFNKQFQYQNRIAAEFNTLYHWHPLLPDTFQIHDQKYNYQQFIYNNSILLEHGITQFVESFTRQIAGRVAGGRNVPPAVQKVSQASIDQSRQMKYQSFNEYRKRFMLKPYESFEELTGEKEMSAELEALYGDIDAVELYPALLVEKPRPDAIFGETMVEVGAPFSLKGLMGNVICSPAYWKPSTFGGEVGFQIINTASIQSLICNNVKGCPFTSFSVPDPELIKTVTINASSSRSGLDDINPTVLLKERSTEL
Kind of assay: Inhibition of COX2 in LPS-stimulated human monocytes assessed as reduction in PGE2 production by LC-tandem MIS analysis. In short, it runs like this: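 Human monocytes resuspended in HBSS and pretreated with increasing compound concentrations before LPS challenge. PGE2 quantified by LC−MS/MS using PGE2-d4 isotope-dilution internal standard.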

Assay [2] addresses T2, Peroxisome proliferator-activated receptor gamma (Homo sapiens) (UniProt P37231).
T2 sequence (whole entry): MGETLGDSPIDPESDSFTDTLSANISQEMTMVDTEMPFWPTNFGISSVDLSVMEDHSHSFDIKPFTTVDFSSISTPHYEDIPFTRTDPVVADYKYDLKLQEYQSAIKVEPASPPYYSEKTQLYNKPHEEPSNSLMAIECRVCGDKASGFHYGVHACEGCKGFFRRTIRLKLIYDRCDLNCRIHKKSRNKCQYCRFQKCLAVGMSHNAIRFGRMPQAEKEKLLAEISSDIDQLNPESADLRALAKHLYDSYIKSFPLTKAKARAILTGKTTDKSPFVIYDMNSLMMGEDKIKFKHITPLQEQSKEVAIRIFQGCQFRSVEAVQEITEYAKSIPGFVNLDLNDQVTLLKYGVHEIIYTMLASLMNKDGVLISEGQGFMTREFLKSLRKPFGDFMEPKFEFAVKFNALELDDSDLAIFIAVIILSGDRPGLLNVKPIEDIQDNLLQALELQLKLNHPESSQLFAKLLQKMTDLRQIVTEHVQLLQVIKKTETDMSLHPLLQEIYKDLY
The experiment in a line: Activation of Gal4-fused human PPARgamma LBD transfected in HEK293T cells at 10 uM after 12 to 14 hrs by luciferase reporter gene assay. In short, it runs like this:
(§1)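 Gal4–human nuclear receptor LBD fusion (pFA-CMV-hNR-LBD) co-transfected with pFR-Luc and pRL-SV40 (Lipofectamine LTX) into HEK293T cells seeded the day before. 5 h post-transfection, compound added in Opti-MEM with 0.1% DMSO and incubated 12−14 h. Dual-Glo firefly/Renilla luciferase read. Activation expressed relative to reference agonist at 1 μM. Triplicates, ≥3 independent experiments.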
Background: A reporter such as luciferase makes a cellular process visible.

In assay [3] the target is T3, Peroxisome proliferator-activated receptor alpha (Homo sapiens) (UniProt Q07869).
T3 sequence (whole entry): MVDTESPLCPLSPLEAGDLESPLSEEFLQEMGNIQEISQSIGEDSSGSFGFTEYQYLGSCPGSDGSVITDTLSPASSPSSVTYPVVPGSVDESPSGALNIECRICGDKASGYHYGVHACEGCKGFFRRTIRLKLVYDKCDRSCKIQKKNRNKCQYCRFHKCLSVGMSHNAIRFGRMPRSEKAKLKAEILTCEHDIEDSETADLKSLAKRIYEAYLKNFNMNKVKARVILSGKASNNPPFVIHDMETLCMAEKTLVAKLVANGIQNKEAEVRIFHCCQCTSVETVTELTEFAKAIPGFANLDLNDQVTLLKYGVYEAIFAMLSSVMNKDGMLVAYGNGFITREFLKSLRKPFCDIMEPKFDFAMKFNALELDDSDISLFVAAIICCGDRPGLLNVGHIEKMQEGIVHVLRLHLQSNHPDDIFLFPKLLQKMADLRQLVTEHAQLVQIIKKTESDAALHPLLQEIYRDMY
The experiment in a line: Activation of Gal4-fused human PPARalpha LBD transfected in HEK293T cells at 10 uM after 12 to 14 hrs by luciferase reporter gene assay. In short, it runs like this: as §1

In assay [4] the target is T4, Oxysterols receptor LXR-alpha (Homo sapiens) (UniProt Q13133).
T4 sequence (whole entry): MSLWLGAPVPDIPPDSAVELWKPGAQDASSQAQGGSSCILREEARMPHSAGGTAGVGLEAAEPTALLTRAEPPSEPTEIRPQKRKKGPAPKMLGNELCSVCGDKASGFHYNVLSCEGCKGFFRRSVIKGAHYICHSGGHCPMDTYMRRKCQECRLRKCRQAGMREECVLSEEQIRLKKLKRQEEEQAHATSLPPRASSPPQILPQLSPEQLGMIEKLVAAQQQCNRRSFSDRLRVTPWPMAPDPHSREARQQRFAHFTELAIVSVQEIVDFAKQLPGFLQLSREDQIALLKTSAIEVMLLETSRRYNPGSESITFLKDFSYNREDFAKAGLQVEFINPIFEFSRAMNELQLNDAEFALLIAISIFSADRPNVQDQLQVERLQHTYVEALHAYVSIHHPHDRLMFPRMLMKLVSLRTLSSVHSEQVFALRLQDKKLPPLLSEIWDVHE
Kind of assay: Activation of Gal4-fused human LXRalpha LBD transfected in HEK293T cells at 10 uM after 12 to 14 hrs by luciferase reporter gene assay. In short, it runs like this: as §1

Activity calls are given as the source filed them. No cut-off for these calls is given here.

What is called IC50 is the concentration needed to halve the response being measured.

With `O=C(O)CCCc1nc(-c2ccc(Cl)c(Cl)c2)c(-c2ccccc2)o1`, the IC50 in assay [1] was 420 nM. The Activity in assay [2] was 29%. Also, the result in assay [3] and in assay [4] was inactive.

Consider `O=C(O)CCc1nc(-c2ccccc2)c(-c2ccccc2)o1` [OXAPROZIN], for which the IC50 in assay [1] worked out at 110 nM. In addition, the outcome in assay [2], in assay [3] and in assay [4] was inactive.
